# Data published in ChEMBL document CHEMBL1149648, “Norcantharimides, synthesis and anticancer activity: Synthesis of new norcantharidin analogues and their anticancer evaluation” (2007).
# How the values were obtained:
# Format in all cases: functional
# A2780 [1] = assay: Cytotoxicity against human A2780 cells at 100 uM after 72 hrs by MTT assay; conditions: A2780, 72 h
# Procedure, shortened: (§1)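 Log-phase cells in DMEM with 10% FBS (37 °C, 5% CO2) were plated in duplicate at 2500–4000 cells/well. Agent was added 24 h later at a fixed final concentration of 100 µM and left for 72 h continuous exposure. Read-out was MTT absorbance at 540 nm, expressed as percent growth inhibition, where 100% means total growth inhibition.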
# [2] = Cytotoxicity against human SJG2 cells at 100 uM after 72 hrs by MTT assay; conditions: SJ-G2, 72 h; procedure, shortened: as §1
# DU-145 [3] = assay: Cytotoxicity against human DU145 cells at 100 uM after 72 hrs by MTT assay; conditions: DU-145, 72 h; procedure, shortened: as §1
# MCF7 [4] = assay: Cytotoxicity against human MCF7 cells at 100 uM after 72 hrs by MTT assay; conditions: MCF7, 72 h; procedure, shortened: as §1
# NCI-H460 [5] = assay: Cytotoxicity against human H460 cells at 100 uM after 72 hrs by MTT assay; conditions: NCI-H460, 72 h; procedure, shortened: as §1
# [6] = Cytotoxicity against human BE2C cells at 100 uM after 72 hrs by MTT assay; conditions: BE(2)-C; procedure, shortened: as §1
# SW480 [7] = assay: Cytotoxicity against human SW480 cells at 100 uM after 72 hrs by MTT assay; conditions: SW480, 72 h; procedure, shortened: as §1
# A-431 [8] = assay: Cytotoxicity against human A431 cells at 100 uM after 72 hrs by MTT assay; conditions: A-431, 72 h; procedure, shortened: as §1
# HT-29 [9] = assay: Cytotoxicity against human HT29 cells at 100 uM after 72 hrs by MTT assay; conditions: HT-29, 72 h; procedure, shortened: as §1
# A-431 [10] = assay: Cytotoxicity against human A431 cells after 72 hrs by MTT assay; conditions: A-431, 72 h
# Procedure, shortened: (§2)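 Cells were grown in DMEM with 10% FBS, bicarbonate, penicillin/streptomycin and 4 mM glutamine at 37 °C under 5% CO2. Log-phase cells were plated in duplicate at 2500–4000 cells/well. After 24 h, medium with or without agent was added (stocks in DMSO or water). Growth inhibition was read by MTT at 540 nm after 72 h continuous exposure. Values are means (SEM) of 3–6 experiments.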
# SW480 [11] = assay: Cytotoxicity against human SW480 cells after 72 hrs by MTT assay; conditions: SW480, 72 h; procedure, shortened: as §2
# DU-145 [12] = assay: Cytotoxicity against human DU145 cells after 72 hrs by MTT assay; conditions: DU-145, 72 h; procedure, shortened: as §2
# A2780 [13] = assay: Cytotoxicity against human A2780 cells after 72 hrs by MTT assay; conditions: A2780, 72 h; procedure, shortened: as §2
# NCI-H460 [14] = assay: Cytotoxicity against human H460 cells after 72 hrs by MTT assay; conditions: NCI-H460, 72 h; procedure, shortened: as §2
# HT-29 [15] = assay: Cytotoxicity against human HT29 cells after 72 hrs by MTT assay; conditions: HT-29, 72 h; procedure, shortened: as §2
# [16] = Cytotoxicity against human SJG2 cells after 72 hrs by MTT assay; conditions: SJ-G2, 72 h; procedure, shortened: as §2
# MCF7 [17] = assay: Cytotoxicity against human MCF7 cells after 72 hrs by MTT assay; conditions: MCF7, 72 h; procedure, shortened: as §2
# [18] = Cytotoxicity against human BE2C cells after 72 hrs by MTT assay; conditions: BE(2)-C
# Procedure, shortened: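 Cells cultured in DMEM with 10% FBS, bicarbonate, penicillin, streptomycin and 4 mM glutamine at 37 °C, 5% CO2. Log-phase cells plated in duplicate at 2500–4000/well; test agent (DMSO stock) added 24 h later. After 72 h continuous exposure, MTT read at 540 nm; means of 3–6 experiments.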
SMILES,inhibition at 100 µM (A2780 [1]),inhibition at 100 µM [2],inhibition at 100 µM (DU-145 [3]),inhibition at 100 µM (MCF7 [4]),inhibition at 100 µM (NCI-H460 [5]),inhibition at 100 µM [6],inhibition at 100 µM (SW480 [7]),inhibition at 100 µM (A-431 [8]),inhibition at 100 µM (HT-29 [9]),GI50 (A-431 [10]),GI50 (SW480 [11]),GI50 (DU-145 [12]),GI50 (A2780 [13]),GI50 (NCI-H460 [14]),GI50 (HT-29 [15]),GI50 [16],GI50 (MCF7 [17]),GI50 [18]
CCCCCCCCN1C(=O)[C@@H]2[C@H](C1=O)[C@@H]1CC[C@H]2O1,50%,54%,44%,88%,< 10%,68%,65%,61%,70%,,,,,,,,,
CCCCCCCCCCCCN1C(=O)[C@@H]2[C@H](C1=O)[C@@H]1CC[C@H]2O1,40%,58%,66%,52%,53%,40%,55%,35%,25%,,,,,,,,,
CCCN1C(=O)[C@@H]2[C@H](C1=O)[C@@H]1CC[C@H]2O1,< 10%,< 10%,< 10%,< 10%,< 10%,< 10%,45%,< 10%,16%,,,,,,,,,
CCC(C)N1C(=O)[C@@H]2[C@H](C1=O)[C@@H]1CC[C@H]2O1 (stereo partly drawn),< 10%,< 10%,< 10%,< 10%,< 10%,< 10%,< 10%,< 10%,< 10%,,,,,,,,,
CCCCCCN1C(=O)[C@@H]2[C@H](C1=O)[C@@H]1CC[C@H]2O1,< 10%,< 10%,< 10%,< 10%,< 10%,< 10%,< 10%,< 10%,< 10%,,,,,,,,,
C=CCCN1C(=O)[C@@H]2[C@H](C1=O)[C@@H]1CC[C@H]2O1,< 10%,< 10%,< 10%,< 10%,< 10%,< 10%,< 10%,< 10%,< 10%,,,,,,,,,
O=C1[C@@H]2[C@H](C(=O)N1CC(O)CO)[C@@H]1CC[C@H]2O1 (stereo partly drawn),> 100%,27%,67%,> 100%,32%,73%,69%,60%,39%,> 100 µM,62 µM,> 100 µM,59 µM,> 100 µM,> 100 µM,> 100 µM,46 µM,
COC(CO)CN1C(=O)[C@@H]2[C@H](C1=O)[C@@H]1CC[C@H]2O1 (stereo partly drawn),< 10%,< 10%,< 10%,33%,< 10%,< 10%,< 10%,< 10%,12%,,,,,,,,,
O=C1[C@@H]2[C@H](C(=O)N1CCO)[C@@H]1CC[C@H]2O1,15%,< 10%,< 10%,45%,16%,< 10%,18%,< 10%,31%,,,,,,,,,
CCCCN1C(=O)[C@@H]2[C@H](C1=O)[C@@H]1CC[C@H]2O1,< 10%,< 10%,< 10%,< 10%,< 10%,< 10%,< 10%,< 10%,< 10%,,,,,,,,,
CCCCCCCCCCN1C(=O)[C@@H]2[C@H](C1=O)[C@@H]1CC[C@H]2O1,44%,72%,83%,44%,> 100%,39%,59%,52%,20%,,,,,,,,,
O=C1[C@@H]2[C@H](C(=O)N1C1CCCCC1)[C@@H]1CC[C@H]2O1,< 10%,< 10%,< 10%,< 10%,< 10%,< 10%,< 10%,< 10%,< 10%,,,,,,,,,
O=C1[C@@H]2[C@H](C(=O)N1CC1CO1)[C@@H]1CC[C@H]2O1 (stereo partly drawn),40%,25%,22%,10%,17%,20%,30%,40%,25%,,,,,,,,,
C=CCN1C(=O)[C@@H]2[C@H](C1=O)[C@@H]1CC[C@H]2O1,67%,2%,15%,96%,20%,62%,50%,32%,19%,,,,,,,,80 µM,
CCCCCCCCCCCCCCCCCCN1C(=O)[C@@H]2[C@H](C1=O)[C@@H]1CC[C@H]2O1,< 10%,< 10%,< 10%,< 10%,< 10%,< 10%,< 10%,< 10%,< 10%,,,,,,,,,
C[C@@]12C(=O)OC(=O)[C@]1(C)[C@H]1CC[C@@H]2O1 [CANTHARIDIN],,,,,,,,,,2.9 µM,4.5 µM,2.1 µM,4.4 µM,3.3 µM,3.2 µM,1.7 µM,7.5 µM,3.7 µM
